Source: PubChem BioAssay (several laboratories)
Granule exo inh: lytic granule exocytosis inhibition | TALL-104 LAMP-1 surface exposure, flow cytometry; cells stimulated with thapsigargin and PMA | inhibition, % at 10 µM | hit rate 0.66% among 360,000 | AID 651702;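 active = inhibition above about 55%, limit read from the data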
ARFGAP1 inhibitor: inhibits rat ARF GTPase activating protein 1. Q62848. Arfgap1-stimulated ARF1 GTP hydrolysis, GDP FP detection. inhibition, % at 16.5 µM. hit rate 0.26% among 360,000. AID 651572;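 active = inhibition above a per-plate limit, mean inhibition of low control wells plus 3 SD, cut at about 25% in these data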;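 also: 0% = DMSO wells with enzyme and 100% = wells lacking Arfgap1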
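Material – truncated rat Arfgap1 GAP domain · Buffer or medium – HEPES-based buffer, pH 7.5 · Reagent – human ARF1(Δ1-17)-GTP substrate · Dosing – 16.5 µM single point, 1.26% DMSO · Schedule – GTP hydrolysis reaction 2 h at 25 °C · Technique – GDP detection by fluorescence polarization · Benchmarks – No-Arfgap1 wells (100%) versus DMSO full-reaction wells (0%) · Repeats – single replicate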
V-ATPase pH: regulators of yeast V-ATPase proton transport; S. cerevisiae, pHLuorin cytosolic pH fluorescence; response, % at 10 µM; hit rate 0.37% among 350,000; in the data active = response mostly above about 7.3%, no sharp cut-off; inactive = mostly below about 5.4%; also: actives read high
ASAP1 inh: inhibitors of human ASAP1 ArfGAP activity | ASAP1-stimulated ARF1 GTP hydrolysis, GDP FP detection | inhibition, % at 16.5 µM | hit rate 0.19% among 360,000; in the data active = inhibition above about 25%;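 also: 0% = vehicle with enzyme and substrate and 100% = no enzyme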
Target sequence (Q9ULH1 325-724 limits assumed): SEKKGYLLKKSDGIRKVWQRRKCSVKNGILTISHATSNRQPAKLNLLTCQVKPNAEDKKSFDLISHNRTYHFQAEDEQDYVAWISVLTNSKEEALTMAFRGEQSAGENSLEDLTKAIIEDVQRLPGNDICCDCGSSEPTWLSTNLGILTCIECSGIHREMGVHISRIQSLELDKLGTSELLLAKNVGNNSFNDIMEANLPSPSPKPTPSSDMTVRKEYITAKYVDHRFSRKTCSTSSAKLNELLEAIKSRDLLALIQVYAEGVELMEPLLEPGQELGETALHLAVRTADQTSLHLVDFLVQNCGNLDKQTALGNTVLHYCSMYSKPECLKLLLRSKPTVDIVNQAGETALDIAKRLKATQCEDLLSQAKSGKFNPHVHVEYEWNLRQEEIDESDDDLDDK
CendR NRP1 mod: NRP-1/CendR interaction modulation | O14786 | FAM-RPARPAR peptide binding to NRP-1, fluorescence polarization | inhibition, % at 25 µM | hit rate 0.85% among 360,000 | AID 602438;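 active = inhibition or corrected inhibition above about 18%, plus a signal ratio from 0.5 to 1.5, limit read from the data, passing the limit was not always enough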
The depositor's hits bear a star; / = no result given. A selection: hits, their analogues and other compounds. The true share with any hit is near 2.2%.

SMILES	Granule exo inh	ARFGAP1 inhibitor	V-ATPase pH	ASAP1 inh	CendR NRP1 mod
O=C(CNC(=O)COc1ccccc1)NCCN1CCOCC1	6	-8	-3	-4	12
CN1c2ccccc2SC2C(c3ccccc3)=NOC21 (configuration not stated)	-8	-3	/	-6	-16
CC(C)C(NC(=O)c1ccc(Cl)cc1)C(=O)NC1=NCCS1 (configuration not stated)	0	5	-5	-20	-8
Cc1cccc(CN2CCc3c([nH]c4ccccc34)C2)c1	15	-3	0	10	1
O=C(O)c1ccc(-c2nn3c(=O)cc(N4CCNCC4)nc3s2)cc1	0	1	/	2	-4
COC(=O)[C@]12C[C@H](CC(=O)N3CCCCC3)C(=O)N(Cc3ccccc3)C1=C[C@H](C1CCCC1)O[C@@H]2C	/	-7	/	-6	/
Cc1nn(C(=O)c2cccnc2)c(C)c1Sc1ccc(Br)cc1	59*	/	-1	/	8
CC1CCc2[nH]c3ccc(C(=O)NCCCOC(C)C)cc3c2C1 (configuration not stated)	-1	7	0	1	35*
CCOc1cc(C=NN=C2c3ccccc3-c3ccccc32)ccc1O	-2	18	6	12	-14
COc1cccc2c(=O)c3c([nH]c12)OC(C)(C)C3	-5	-3	-1	-1	-2
COCCN(C(=O)COC(=O)Cc1cccc(OC)c1)c1c(N)n(CC(C)C)c(=O)[nH]c1=O	-3	0	3	-12	12
CC(Oc1ccc2c3c(c(=O)oc2c1)CCC3)C(=O)NC1CCN(Cc2ccccc2)CC1 (configuration not stated)	-2	-3	-2	-9	18*
Cc1ccccc1C(=O)N1CCN(C(=O)C(=O)c2cccc(C(F)(F)F)c2)CC1	/	-3	/	-1	/
CCCn1nc(C(=O)Nc2cc(OCC)c(N3CCOCC3)cc2OCC)c2ccccc2c1=O	-2	6	4	-3	22*
CNC(=O)N(O)C1N(C)C(=O)N(Cc2ccccc2)C1(C)C (configuration not stated)	-4	6	1	8	-2
CCCC[n+]1ccn(C2=C([O-])c3ccccc3C(=O)/C2=N\S(=O)(=O)c2ccc(Br)cc2)c1	18	2	0	2	4
CC1CCN(C(=O)c2[nH]cnc2C(=O)NCc2ccc(CNC(=O)OC(C)(C)C)cc2)CC1	-13	6	-7	4	30*
CCCNC(=S)Nc1ccc(CC(=O)OC)cc1	1	-8	0	-9	24*
O=C(N[C@H](C(=O)N1CCC[C@H]1C(=O)NC1CCCC1)C1CCCCC1)c1ccccc1	/	-5	/	-2	/
CNc1cccccc1=S	-1	-1	1	-1	25*
CN1CCN(C2=C(Cl)C(=O)C(c3cnc(N4CCCCC4)s3)=C(Cl)C2=O)CC1	17	/	17*	/	9
CSc1ccc(CN2CCC(n3nccc3NC(=O)CCCc3ccccc3)CC2)cc1	4	17	0	-1	7
Cc1ccc2cc(CN(CCCN(C)C)C(=S)NCc3ccccc3)c(=O)[nH]c2c1C	38	-3	-1	-4	7
COc1ccc(C(=O)N2CC(=O)N(CCc3ccccc3)C(=O)C2)cc1OC	-1	-13	2	10	-5
Cc1cc(C)cc(NC(=S)N2CCC(NC(=O)C3CCCCC3)CC2)c1	20	3	-1	6	0
SMILES	Granule exo inh	ARFGAP1 inhibitor	V-ATPase pH	ASAP1 inh	CendR NRP1 mod
O=Cc1cc(N=Nc2cccc(C(=O)O)c2)ccc1O	52	8	-3	4	-40
CCOC(=O)c1ccc(N2CCN(C(=O)c3ccccc3)CC2)c(NC(=O)c2ccco2)c1	8	5	0	-1	31*
Cc1cc2c(c(=O)o1)[C@@]1(C(=O)N(c3ccccc3)c3ccccc31)C1=C(CCCC1=O)O2	/	1	/	-7	/
O=C(O)CCNc1ccc2c(c1)OCCO2	2	0	-1	-3	46*
O=C(N/N=C/c1ccc(-c2ccc([N+](=O)[O-])cc2)o1)[C@H]1C[C@@H]1c1ccccc1	62*	-1	1	-9	-97
CC(=O)Nc1ccc(C(=O)NCC(c2ccco2)N(C)C)cc1 (configuration not stated)	-4	8	2	4	10
CN(C)CCCN(C(=O)c1cc2cc([N+](=O)[O-])ccc2s1)c1nc2cc3c(cc2s1)OCCO3	76*	8	-2	-5	7
CCCCOCCCNC(=O)C[C@H]1C[C@@]2(C(=O)OC)C(=C[C@H](C3CCCC3)O[C@@H]2C)N(Cc2ccccc2)C1=O	/	-5	/	-8	/
